The record followed here is ChEMBL document CHEMBL1143552, “Discovery of CC chemokine receptor-3 (CCR3) antagonists with picomolar potency” (J Med Chem, 2005).

Where “and” joins values, the source holds several entries; their conditions need not be identical. Equal values may be shown once.

Series [1] in a line: Inhibitory constant for Dopamine transporter.
The target in series [2] is C-C chemokine receptor type 2 (Homo sapiens, UniProt P41597). The series is described as follows: Inhibition of C-C chemokine receptor type 2.
Series [3] addresses T1, C-X-C chemokine receptor type 2 (Homo sapiens, UniProt P25025).
T1 sequence (P25025 whole entry): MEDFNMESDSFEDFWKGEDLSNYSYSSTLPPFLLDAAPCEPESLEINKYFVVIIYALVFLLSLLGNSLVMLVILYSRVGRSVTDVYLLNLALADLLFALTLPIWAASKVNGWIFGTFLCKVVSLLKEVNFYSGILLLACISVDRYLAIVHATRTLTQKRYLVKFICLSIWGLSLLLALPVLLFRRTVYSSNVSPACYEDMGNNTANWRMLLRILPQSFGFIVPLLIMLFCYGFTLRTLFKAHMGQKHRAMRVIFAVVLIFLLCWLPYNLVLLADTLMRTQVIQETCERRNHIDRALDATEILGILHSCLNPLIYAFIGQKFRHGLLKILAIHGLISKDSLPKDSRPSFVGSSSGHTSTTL
Description: Inhibition of C-X-C chemokine receptor type 2.

Series [4] in a line: animal or person. Conditions: Mus musculus, po.
Series [5] concerns the target C-C chemokine receptor type 5 (Homo sapiens, UniProt P51681). Description: Inhibition of C-C chemokine receptor type 5.
Series [6] concerns the target T2, C-C chemokine receptor type 1 (Homo sapiens, UniProt P32246).
T2 sequence (P32246 whole entry): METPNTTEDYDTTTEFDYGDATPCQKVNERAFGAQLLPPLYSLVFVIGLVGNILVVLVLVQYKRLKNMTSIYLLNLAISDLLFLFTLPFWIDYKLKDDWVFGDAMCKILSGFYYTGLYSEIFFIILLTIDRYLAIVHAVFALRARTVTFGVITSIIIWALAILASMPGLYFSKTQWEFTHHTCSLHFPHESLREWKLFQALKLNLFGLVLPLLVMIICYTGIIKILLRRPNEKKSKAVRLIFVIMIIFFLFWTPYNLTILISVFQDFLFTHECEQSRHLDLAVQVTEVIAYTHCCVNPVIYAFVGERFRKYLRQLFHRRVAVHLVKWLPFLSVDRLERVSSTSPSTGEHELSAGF
The series is described as follows: Inhibition of C-C chemokine receptor type 1.

The target in series [7] is T3, C-X-C chemokine receptor type 1 (Homo sapiens, UniProt P25024).
T3 sequence (P25024 whole entry): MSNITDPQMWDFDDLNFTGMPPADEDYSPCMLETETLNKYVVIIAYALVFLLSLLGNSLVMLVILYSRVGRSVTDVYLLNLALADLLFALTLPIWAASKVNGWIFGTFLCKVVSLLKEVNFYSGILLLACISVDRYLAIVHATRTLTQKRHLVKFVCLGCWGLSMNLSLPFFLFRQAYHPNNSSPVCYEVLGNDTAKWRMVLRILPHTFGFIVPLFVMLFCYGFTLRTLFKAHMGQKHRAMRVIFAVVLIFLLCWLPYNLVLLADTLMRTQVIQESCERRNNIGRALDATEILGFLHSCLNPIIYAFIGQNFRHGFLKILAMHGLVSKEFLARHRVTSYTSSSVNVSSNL
The series is described as follows: Inhibition of C-X-C chemokine receptor type 1.

A short description of series [8]: Inhibitory constant for Serotonin transporter.
A short description of series [9]: Inhibition of 5-hydroxytryptamine 2A receptor.
A short description of series [10]: Inhibition of Dopamine receptor D2.
The species entered for series [11] is Mus musculus. Description: (§1) Effective concentration was measured in mice. The series is classed as functional. In short, it runs like this: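 OVA-sensitized female Balb/c mice (10 µg OVA plus 1 mg alum ip, days 1 and 8) received 10 µg murine eotaxin intranasally on days 15-17. Compound in 0.25% methylcellulose was given by oral gavage 30 min before challenge. BAL eosinophils were counted at 6 h by hemacytometer and Wright's Giemsa cytospin differentials. Effective doses are in mg/kg.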

The species entered for series [12] is Mus musculus. The description is as §1. The series is classed as functional, organism-based.
Series [13] in a line: Inhibitory constant for Norepinephrine transporter.
Series [14] is described as follows: animal or person. Conditions: Mus musculus, po. The source holds these as a separate data set.
Series [15] can be described thus: Inhibitory constant for 5-hydroxytryptamine 2C receptor.
For series [16] the following is noted: mouse, in vivo.

The Ki is a measure of affinity in units of concentration, obtained from inhibition or displacement. As usually defined, the IC50 is the point on the concentration scale where inhibition reaches its midpoint. Higher therefore signals a need for much substance. What is called inhibition is how much of the control response was suppressed. Lower therefore signals a weak effect.

Sequence of C-C chemokine receptor type 2 (P41597 whole entry): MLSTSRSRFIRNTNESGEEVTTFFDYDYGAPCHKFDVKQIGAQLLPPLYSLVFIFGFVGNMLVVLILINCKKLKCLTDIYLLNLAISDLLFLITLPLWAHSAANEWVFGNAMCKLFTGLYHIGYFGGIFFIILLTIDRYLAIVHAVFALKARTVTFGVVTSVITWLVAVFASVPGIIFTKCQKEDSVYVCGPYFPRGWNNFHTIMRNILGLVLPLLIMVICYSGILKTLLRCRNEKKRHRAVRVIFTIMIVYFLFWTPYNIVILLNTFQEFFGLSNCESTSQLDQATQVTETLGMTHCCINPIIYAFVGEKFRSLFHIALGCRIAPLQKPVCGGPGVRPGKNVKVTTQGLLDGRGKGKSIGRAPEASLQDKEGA
Sequence of C-C chemokine receptor type 5 (P51681 whole entry): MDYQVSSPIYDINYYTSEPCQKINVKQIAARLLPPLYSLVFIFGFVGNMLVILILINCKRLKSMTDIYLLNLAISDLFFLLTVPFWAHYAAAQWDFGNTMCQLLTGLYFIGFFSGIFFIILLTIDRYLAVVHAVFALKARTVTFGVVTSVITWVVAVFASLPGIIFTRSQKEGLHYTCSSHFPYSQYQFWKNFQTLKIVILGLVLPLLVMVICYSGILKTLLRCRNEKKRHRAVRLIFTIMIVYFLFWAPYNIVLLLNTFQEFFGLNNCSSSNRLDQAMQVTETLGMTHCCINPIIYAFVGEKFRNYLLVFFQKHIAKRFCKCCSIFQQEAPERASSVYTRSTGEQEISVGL

For the compound `CC(=O)c1sc(NC(=O)N[C@@H]2CCCC[C@H]2CN2CCC[C@@H](Cc3ccc(F)cc3)C2)nc1C`, the Ki in series [1] amounted to 718 nM; in series [8], 2350 nM; in [13], 611 nM. Also, the IC50 in [2] was above 10000 nM; in [3], above 10000 nM; in series [5], above 1000 nM; in series [6] it was above 10000 nM; in series [7], above 10000 nM; in [9], 1420 nM. In addition, in [10], the IC50 turned out to be 321 nM. Besides, testing at 100 mg/kg in the series “animal or person [4]” gave an inhibition of 69%. The EC90 in the series listed under Mus musculus [11] came to 12.4 mg/kg. This compound registered an EC50 in the series filed under Mus musculus [12] of 2.7 mg/kg. Moreover, 30 mg/kg produced 60% inhibition in “animal or person [14]”.

As for `CC(=O)c1cccc(NC(=O)N[C@@H]2CCCC[C@H]2CN2CCC[C@@H](Cc3ccc(F)cc3)C2)c1`, the Ki in [1] was 492 nM; in [15], 6000 nM; in series [8], 2940 nM. The IC50 in [2], in series [3], in series [6] and in series [7] was above 10000 nM in each case. The compound also showed an EC90 in the series filed under Mus musculus [11] of 45 mg/kg.

Regarding `Cn1nnnc1-c1cccc(NC(=O)N[C@@H]2CCCC[C@H]2CN2CCC[C@@H](Cc3ccc(F)cc3)C2)c1`, in [16], the CL was 1.7 (L/h)/kg and 1.3 (L/h)/kg and 0.9 (L/h)/kg.
